This is an account of results in PubChem BioAssay AID685 (PCMD, 2007).

This experiment can be described thus: S. cerevisiae growth inhibition, turbidity – wild-type and eIF2Bepsilon R284H mutant, A595, cytotoxicity control for eIF2B function restoration project, primary screen (AID 685).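 Also: 0% = untreated cell controls and 100% = YPD media blanks without cells.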 As to conditions: 16 h, stronger effect = higher value, screened at 25 µM (by protocol). The essentials: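 Test system: Wild-type and eIF2Bepsilon-R284H mutant S. cerevisiae, screened separately | Dosing: Single 25 µM compound dose in 0.2% DMSO | Schedule: 16 h compound exposure during growth at 30 °C | Detection: A595 turbidity | Evaluation: Growth inhibition (%) versus cell controls and blanks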

Setting [1] is: S. cerevisiae eIF2Bepsilon-R284H mutant growth.

The structures appear in SMILES notation. About 80 (0.3%) of roughly 30,000 compounds were called active.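 The calls were made as follows: active = mutant and wild-type yeast strains alike exhibit over 30% growth inhibition; inconclusive = a strain exceeds 50% while the second remains under 30%; inactive = the rest.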 The entries come from a sample that favours actives as a whole.

`CCCCSc1[nH]c(=O)c(C(=O)OCC)cc1C#N`: the growth inhibition runs as follows: under setting [1], 5%; (S. cerevisiae wild-type growth) 2.76% (inactive).
Take `CCN(CC)C(=O)CSc1nnc(C2CCCCC2)o1`: the growth inhibition reads like this: under setting [1], 6.82%; (S. cerevisiae wild-type growth) 9.66% (inactive).
`CC(=NCc1ccco1)c1c(C(F)(F)F)[nH]n(-c2nc3ccccc3s2)c1=O`: the growth inhibition reads like this: under setting [1], 7.61%; (S. cerevisiae wild-type growth) 34.2% (inactive).
For `O=C(CCc1ccccc1)NCc1cccnc1`, in that order: 4.55% and -12.1% (inactive).
Consider `NC(=O)c1ncc(C(F)(F)F)cc1Oc1ccc(F)cc1`, for which the growth inhibition is -3.33% under setting [1] and 19.2% (inactive) (S. cerevisiae wild-type growth).
For `O=c1c2ccccc2nc2n1C1(CCCCC1)Cc1ccccc1-2`, in that order: 2.94% and 5.38% (inactive).
`O=C(CSc1n[nH]c(-c2cccnc2)n1)Nc1ccnc2ccccc12`: the growth inhibition reads like this: under setting [1], 7.69%; (S. cerevisiae wild-type growth) 1% (inactive).
As to `CC1(C)NC(=O)N(CCCCSc2ccc(Cl)cc2)C1=O`, the growth inhibition is 15.6% under setting [1] and 21.2% (inactive) (S. cerevisiae wild-type growth).
For `C/C(=N\NC(=O)c1nc(C)cc(C)n1)c1ccccc1`, in that order: 24.3% and 15.2% (inactive).
For `CN1C(=O)C(CC(N)=O)N(NC(=O)c2ccc(Cl)cc2)C1=S` (stereo not given), the growth inhibition reads like this: under setting [1], 9.52%; (S. cerevisiae wild-type growth) 33.8% (inactive).
On to `CCc1c(O)nc(SCC(=O)Nc2ccccc2)n(C(C)CC)c1=O` (stereo not given), for which the growth inhibition runs as follows: under setting [1], 12.8%; (S. cerevisiae wild-type growth) 10% (inactive).
For the molecule `O=C(O)c1cc2ccccc2c(=O)s1`, the growth inhibition is -9.52% under setting [1] and 17.3% (inactive) (S. cerevisiae wild-type growth).
For `Cc1cc(C(=O)Nc2ccccc2N2CCOCC2)c2ccccc2n1` the same measures were 15.2% and 28.1% (inactive).
As to `CC1=NN(/C(=N\c2nnc(C)s2)Nc2ccccc2)[C@H](c2ccc(C)cc2)S1`, the growth inhibition runs as follows: under setting [1], -6.45%; (S. cerevisiae wild-type growth) 20.2% (inactive).
For `Cc1cc(=O)[nH]c(SCC(=O)N2c3ccccc3CC2C)n1` (stereo not given) the same measures were 3.57% and 4.67% (inactive).
For `CCn1nc(C)c(NC(=O)/C=C/c2ccc(OC)c(COc3ccc(Br)cc3)c2)c1C`, in that order: 50% and 54.5% (active).
For `CN(Cc1ccccc1)C(=O)COc1ccccc1` the same measures were 16.7% and 1.03% (inactive).
As to `CC(C)CC(=O)Nc1cc(C(F)(F)F)ccc1N1CCOCC1`, the growth inhibition reads like this: under setting [1], 10.5%; (S. cerevisiae wild-type growth) 18.6% (inactive).
For `CC(OC(=O)CN1C(=O)C2CCCCC2C1=O)C(=O)Nc1ncc(Cl)cc1Cl` (stereo not given) the same measures were 15.2% and 19.3% (inactive).
Turning to `Cc1cccc(S(=O)(=O)CC(=O)Nc2nc(-c3ccccc3)cs2)c1`, the growth inhibition was 10% under setting [1] and 3.33% (inactive) (S. cerevisiae wild-type growth).
As to `CCN(c1ccccc1)S(=O)(=O)c1ccc(C(=O)Nc2nccs2)cc1`, the growth inhibition runs as follows: under setting [1], 0%; (S. cerevisiae wild-type growth) 18.7% (inactive).
For `COc1ccc(NC(=O)COC(=O)Cn2c(C)nc3ccccc32)cc1OC`, in that order: -9.52% and -7.04% (inactive).
For `CS(=O)(=O)N(CC(=O)N1CCN(c2ccc(F)cc2)CC1)C1CCCCC1` the same measures were 4.76% and 3.1% (inactive).
For `CCOc1cc(NC(=O)c2cnccn2)c(OCC)cc1NC(=O)c1ccc(C)cc1`, in that order: -33.3% and -5.09% (inactive).
With `O=C(Nc1ccc(Cl)cc1)c1cc2nc(C3CC3)cc(C(F)(F)F)n2n1`, the growth inhibition by setting is: under setting [1], -4.05%; (S. cerevisiae wild-type growth) 1.92% (inactive).
Consider `Nc1c(C(=O)NCc2ccccc2)sc2nc3c(cc12)C(=O)CCC3`, for which the growth inhibition under setting [1] turned out to be 0% and the growth inhibition (S. cerevisiae wild-type growth) was -16.4% (inactive).
On to `CC(C)C[C@@H](N)c1nnc(SCC(=O)c2ccc(Cl)cc2)o1`, for which the growth inhibition runs as follows: under setting [1], -4.76%; (S. cerevisiae wild-type growth) -22.1% (inactive).
As for `CC(c1ccco1)N(C(=O)COc1ccccc1[N+](=O)[O-])c1ccccn1` (stereo not given), the growth inhibition was -23.8% under setting [1] and -11% (inactive) (S. cerevisiae wild-type growth).
For `COC(=O)C1C(=O)NCC1c1ccc(OC)cc1` (stereo not given), in that order: 10.3% and 14.6% (inactive).
Take `Cc1ccoc1C(=O)Nc1cccc(Oc2ccccc2)c1`: the growth inhibition is, setting by setting: under setting [1], 20%; (S. cerevisiae wild-type growth) 20.3% (inactive).
As for `CN1CCN(C(=O)Cn2c(C(F)(F)F)nc3ccccc32)CC1`, the growth inhibition was 25% under setting [1] and 9.62% (inactive) (S. cerevisiae wild-type growth).
Turning to `CCCCNC(=O)OC(C)CNC(=O)OC` (stereo not given), the growth inhibition is, setting by setting: under setting [1], 15%; (S. cerevisiae wild-type growth) 15.4% (inactive).
For `COC(=O)c1ccccc1NC(=O)CN(Cc1ccc(Cl)cc1)S(C)(=O)=O`, in that order: 6.98% and 4.14% (inactive).
As to `COc1ccc(CN(Cc2ccco2)S(=O)(=O)c2ccc(S(=O)(=O)N3CCCC3)cc2)cc1`, the growth inhibition runs as follows: under setting [1], -2.56%; (S. cerevisiae wild-type growth) 16.6% (inactive).
For `CC(C)NC(=O)C(=O)NCCN1CCN(S(=O)(=O)c2ccc(Cl)cc2)CC1` the same measures were 7.69% and 7.31% (inactive).
In the case of `COc1ccc(-c2cc(C(F)(F)F)nc(NCc3cccnc3)n2)cc1`, the growth inhibition was 25.5% under setting [1] and 15.3% (inactive) (S. cerevisiae wild-type growth).
Turning to `Cc1ccc(C(=O)CSc2nnc(Cn3nnc4ccccc43)n2C)cc1`, the growth inhibition was 3.7% under setting [1] and 16.7% (inactive) (S. cerevisiae wild-type growth).
For `CCC(=O)N(Cc1ccccc1)c1ccccn1`, in that order: 15% and 1.54% (inactive).
For `CCCCCCNC(=O)CSc1nccn1Cc1ccccc1`, the growth inhibition was 11.1% under setting [1] and 20.4% (inactive) (S. cerevisiae wild-type growth).
For `CCNC(=O)c1sccc1-n1cccc1` the same measures were 12.9% and 8.21% (inactive).
For `Cc1[nH]n(-c2cccc(Cl)c2)c(=O)c1/C=N/n1c(C)nc2ccccc2c1=O`, in that order: 2.56% and 21% (inactive).
For the molecule `CCCc1nc2sc3c(c2c(=O)n1NC(=O)CCCl)CCCC3`, the growth inhibition was 9.3% under setting [1] and -7.93% (inactive) (S. cerevisiae wild-type growth).
For the molecule `COC(=O)Nc1ncc(CN2CCCCC2)s1`, the growth inhibition under setting [1] stood at 6.45% and the growth inhibition (S. cerevisiae wild-type growth) was -0.8% (inactive).
For `OC(CNCC1CCCO1)Cn1c2ccc(Br)cc2c2cc(Br)ccc21` (stereo not given) the same measures were 100% and 86.7% (active).
For `O=C(NCC1CCC(C(=O)O)CC1)OCc1ccccc1` (stereo not given) the same measures were 0% and -12.5% (inactive).
For `COc1ccc(CCNC(=O)CN(c2ccccc2)S(C)(=O)=O)cc1OC` the same measures were 12.8% and 18.3% (inactive).
On to `COC(=O)c1ccc(Cc2ccccc2)o1`, for which the growth inhibition was 19.4% under setting [1] and 10% (inactive) (S. cerevisiae wild-type growth).
For `c1ccc(CSCCc2ccncc2)cc1` the same measures were 20% and 22.3% (inactive).
For `COc1cccc(OCc2cc(/C=N/NC(=O)c3nc(Cl)c(Cl)c(N)c3Cl)ccc2OC)c1`, the growth inhibition is -17.9% under setting [1] and -14.8% (inactive) (S. cerevisiae wild-type growth).
For `Cc1ccc(OCCCC(=O)Nc2ccc(N3CCOCC3)cc2)cc1` the same measures were -14.3% and 12.7% (inactive).
Consider `O=C(CN1CCSCC1)N/N=C/c1ccc(F)cc1`, for which the growth inhibition is 17.5% under setting [1] and 10% (inactive) (S. cerevisiae wild-type growth).
With `CCC(c1nnnn1C1CCCC1)N1CCN(C(=O)c2ccco2)CC1` (stereo not given), the growth inhibition reads like this: under setting [1], -13.6%; (S. cerevisiae wild-type growth) -4.24% (inactive).
With `O=C(c1cccc(F)c1)N1CCC(O)(c2cccnc2)CC1`, the growth inhibition reads like this: under setting [1], -27.3%; (S. cerevisiae wild-type growth) 1.72% (inactive).
For `CC(=O)Nc1cccc(Oc2cc(C#N)c(C#N)cc2N2CCOCC2)c1` the same measures were -4.55% and -7.1% (inactive).
As for `C=CCNC(=O)c1ccc(C)c(Br)c1`, the growth inhibition was 0% under setting [1] and 6.76% (inactive) (S. cerevisiae wild-type growth).
With `CCC(=NC1CC(C)(C)NC(C)(C)C1)C1=C(O)CC(C)(C)CC1=O`, the growth inhibition runs as follows: under setting [1], 14.8%; (S. cerevisiae wild-type growth) 23.3% (inactive).
For `O=C(N/N=C/c1ccc(O)cc1)/C(=C/c1ccc([N+](=O)[O-])cc1)NC(=O)c1ccccc1` the same measures were 15% and 5% (inactive).
For `Cc1cccn2c(=O)c(/C=C(\C#N)S(=O)(=O)c3ccc(Cl)cc3)c(N3CCC(C(N)=O)CC3)nc12`, in that order: 0% and 7.31% (inactive).
In the case of `Cc1cccc(NC(=O)C2CCCN2S(=O)(=O)c2ccc(F)cc2)c1C` (stereo not given), the growth inhibition is 13.8% under setting [1] and 9.79% (inactive) (S. cerevisiae wild-type growth).
Regarding `O=S(=O)(NCCOc1cccc2cccnc12)c1ccc(F)cc1`, the growth inhibition is, setting by setting: under setting [1], 0%; (S. cerevisiae wild-type growth) -11.7% (inactive).
With `COC(=O)c1sc(=S)n(-c2ccc(Cl)cc2)c1C`, the growth inhibition runs as follows: under setting [1], 14.5%; (S. cerevisiae wild-type growth) 9.64% (inactive).
As to `CCn1c(-c2ccoc2C)n[nH]c1=S`, the growth inhibition under setting [1] amounted to 22.8% and the growth inhibition (S. cerevisiae wild-type growth) is 21.4% (inactive).
For `COc1ccccc1NC(=O)C1CCCN(c2cc(C)nc3ncnn23)C1` (stereo not given) the same measures were -7.89% and 2.42% (inactive).
With `COc1ccc(C2CC(=O)n3c(nc4ccccc43)S2)cc1OC` (stereo not given), the growth inhibition by setting is: under setting [1], -2.13%; (S. cerevisiae wild-type growth) 32% (inactive).
For `OC(C#CCN1CCOCC1)(c1ccccc1)C1CCCCC1` (stereo not given) the same measures were 7.89% and 34.3% (inactive).
